The results in this text go back to ChEMBL document CHEMBL1128671, “New (2-methoxyphenyl)piperazine derivatives as 5-HT1A receptor ligands with reduced alpha 1-adrenergic activity. Synthesis and structure-affinity relationships” (J Med Chem, 1995).

The target in test [1] is T1, 5-hydroxytryptamine receptor 1A (Rattus norvegicus, UniProt P19327).
T1 sequence (P19327 whole entry): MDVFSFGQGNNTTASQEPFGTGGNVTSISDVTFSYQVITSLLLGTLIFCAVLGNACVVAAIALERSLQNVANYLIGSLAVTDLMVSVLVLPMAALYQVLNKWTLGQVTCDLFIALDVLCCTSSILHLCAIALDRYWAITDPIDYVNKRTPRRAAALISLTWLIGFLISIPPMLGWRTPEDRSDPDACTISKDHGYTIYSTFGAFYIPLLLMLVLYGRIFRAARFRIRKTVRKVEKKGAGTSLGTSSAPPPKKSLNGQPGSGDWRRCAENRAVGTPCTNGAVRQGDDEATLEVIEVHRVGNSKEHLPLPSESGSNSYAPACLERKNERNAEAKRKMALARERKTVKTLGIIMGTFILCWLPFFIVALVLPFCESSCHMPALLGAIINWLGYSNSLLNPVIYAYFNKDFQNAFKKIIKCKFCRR
The experiment in a line: In vitro ability to displace [3H]8-OH-DPAT from 5-hydroxytryptamine 1A receptor sites of rat brain cortex. In outline: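 Male Wistar rat cerebral cortex membranes in 50 mM Tris-HCl with 4 mM CaCl2, 0.1% ascorbate and 10 μM pargyline. Nonspecific binding defined with 10 μM 5-HT. Read by filtration and scintillation counting. Twelve displacer concentrations, triplicate samples, two experiments. IC50/Ki obtained by nonlinear regression.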

The target in test [2] is Adrenergic receptor alpha-1 (Oryctolagus cuniculus). The experiment in a line: Antagonistic activity at Alpha-1 adrenergic receptor was performed on ring segments of rabbit thoracic aorta contracted by noradrenaline.

The Ki is the equilibrium dissociation constant of an inhibitor or competing ligand from its target. The low end stands for a stronger hold on the target, the high end for a looser hold on the target. On to `COc1ccccc1N1CCN(CCCCNC(=O)c2ccco2)CC1`, for which, in test [1], the affinity corresponds to a Ki of 55.7 nM.

`COc1ccccc1N1CCN(CCCCNC(=O)c2ccsc2)CC1` showed a Ki in test [1] of 2.2 nM.

In test [1], `COc1ccccc1N1CCN(CCNC(=O)c2ccc(C)s2)CC1` came in with an inhibition constant Ki of 2.29 nM.

Regarding `COc1ccccc1N1CCN(CCCCNC(=O)c2sccc2C)CC1`, the Ki in test [1] came out at 1.53 nM.

As to `COc1ccccc1N1CCN(CCCNC(=O)c2cccnc2)CC1`, in test [1], the Ki came to 321 nM.

The compound `COc1ccccc1N1CCN(CCCCNC(=O)C2CC3CCC2C3)CC1` (stereo not given) displayed a Ki in test [1] of 0.23 nM.

As to `COc1ccccc1N1CCN(CCCCNC(=O)c2cccnc2)CC1`, the Ki in test [1] was 25.2 nM.

Take `COc1ccccc1N1CCN(CCCCNC(=O)c2ccc[nH]2)CC1`: the Ki in test [1] came to 12.5 nM.

As to `COc1ccccc1N1CCN(CCCCNC(=O)C2CCCC2)CC1`, the Ki in test [1] came out at 1.88 nM.

In the case of `COc1ccccc1N1CCN(CCNC(=O)Cc2ccsc2)CC1`, affinity in test [1] was put at a Ki of 32.3 nM.

For the compound `COc1ccccc1N1CCN(CCNC(=O)C2CCC3CCCC32)CC1` (stereo not given), the Ki in test [1] was found to be 0.24 nM.

With `COc1ccccc1N1CCN(CCCCNC(=O)Cc2ccsc2)CC1`, the Ki in test [1] was found to be 17.5 nM.

The pA2 is a measure of antagonist potency on a negative log scale. Low readings indicate a weaker antagonist, high ones a more potent antagonist. As to `COc1ccccc1N1CCN(CCCCNC(=O)c2cccn2C)CC1.O=C(O)/C=C/C(=O)O`, the pA2 in test [2] stood at 7.72. Further, the Ki in test [1] was 0.74 nM.

For the compound `COc1ccccc1N1CCN(CCNC(=O)c2cccnc2)CC1`, in test [1], the affinity corresponds to a Ki of 362 nM.

Compound `COc1ccccc1N1CCN(CCNC(=O)c2ccc[nH]2)CC1` had a Ki in test [1] of 20.3 nM.

Take `COc1ccccc1N1CCN(CCCCNC(=O)c2sccc2Cl)CC1`: affinity in test [1] was put at a Ki of 3.34 nM.

In turn, `COc1ccccc1N1CCN(CCNC(=O)C2CCCC2)CC1` registered a Ki in test [1] of 4.68 nM.

The compound `COc1ccccc1N1CCN(CCCCNC(=O)C2CCC3CCCC32)CC1` (stereo not given) had a Ki in test [1] of 0.63 nM.

Take `COc1ccccc1N1CCN(CCCCNC(=O)c2cccs2)CC1`: in test [2], the pA2 came to 9.16. This compound also displayed a Ki in test [1] of 2.34 nM.

For the compound `COc1ccccc1N1CCN(CCCCNC(=O)c2ccc(C)s2)CC1`, in test [2], the pA2 is less than 7. Also, in test [1], the affinity corresponds to a Ki of 3.8 nM.

Regarding `COc1ccccc1N1CCN(CCCCNC(=O)c2sccc2OC)CC1`, in test [1], the Ki was 32.1 nM.

Consider `COc1ccccc1N1CCN(CCNC(=O)C2CC3CCC2C3)CC1` (stereo not given), for which the Ki in test [1] was found to be 0.12 nM.

In the case of `COc1ccccc1N1CCN(CCNC(=O)c2cccn2C)CC1`, the pA2 in test [2] was less than 7. In addition, the affinity in test [1], expressed as Ki, was 1.19 nM.

The compound `COc1ccccc1N1CCN(CCCCNC(=O)C2CC3C=CC2C3)CC1` (stereo not given) gave a pA2 in test [2] of 8.53. Also, the affinity in test [1] corresponds to a Ki of 0.38 nM.

Compound `COc1ccccc1N1CCN(CCCNC(=O)C2CCC3CCCC32)CC1` (stereo not given) had a Ki in test [1] of 11.6 nM.

On to `COc1ccccc1N1CCN(CCNC(=O)c2sccc2C)CC1`, for which the affinity in test [1], expressed as Ki, was 3.09 nM.

Turning to `COc1ccccc1N1CCN(CCNC(=O)c2ccsc2)CC1`, the pA2 in test [2] is given as less than 7. Moreover, the affinity in test [1] corresponds to a Ki of 6.83 nM.

On to `COc1ccccc1N1CCN(CCCNC(=O)c2ccc[nH]2)CC1`, for which, in test [1], the inhibitory constant (Ki) came to 201 nM.

In test [1], `COc1ccccc1N1CCN(CCNC(=O)C2CC3C=CC2C3)CC1` (stereo not given) registered an inhibition constant Ki of 0.27 nM.
